ABHD4 inh = ABHD4 inhibitors, primary screen, biochemical, fluorescence polarization, mouse | (Lyso)-N-acylphosphatidylethanolamine lipase (Mus musculus), Q8VD66 | purified mABHD4, FP-Rh probe fluorescence polarization | inhibition, % at 8.92 µM | actives 0.54% (n = 370,000);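 active means inhibition exceeding the mean over every tested compound plus 3 SD, cut at about 30% in these data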;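 further: 0% = plate median of compound wells and 100% = S159A mutant with DMSO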
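Assay system: Wild-type mouse ABHD4 protein | Medium: HEPES pH 7.0 buffer, 150 mM NaCl, 0.01% Pluronic F-127 | Incubation: Enzyme–compound pre-incubation 45 min, then probe 60 min, both 25 °C | Technique: Fluorescence polarization with parallel and perpendicular emission, 525/598 nm | Evaluation: % inhibition of FP-Rh probe binding versus controls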
SIAE inh = human SIAE inhibitors, primary screen, biochemical, fluorescence polarization, FP-Rh probe, 1536-well HTS; inhibition, % at 9.66 µM; SIAE FP-Rh probe binding; actives 0.69% (n = 370,000); AID 1053197, 2014; Sialate O-acetylesterase (Homo sapiens), Q9HAT2;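 active means inhibition above a cutoff: mean of compounds within the control limits plus 3 SD of those, cut at about 17% in these data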;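 further: 0% = plate median of compound wells and 100% = probe without SIAE protein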
LEDGF integ inh = blockers of LEDGF/p75-dependent integrase strand transfer – biochemical, TR-FRET, high throughput, primary screen; HIV-1 integrase (with human LEDGF/p75); TR-FRET IN-LEDGF/p75 DNA integration, Eu/Cy5; inhibition, % at 3.7 µM; actives 0.64% (n = 370,000); AID 743269, 2014;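 active means inhibition above the screen-wide mean plus 3 SD, cut at about 13% in these data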;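 further: signal is the Cy5 over europium emission ratio at 671 and 618 nm; 0% = plate median of compound wells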
TCR CD3 inh = inhibitors of human TCR-CD3 interaction, primary screen, biochemical, fluorescence, TAMRA-labeled TCR probe; inhibition, % at 9.4 µM; T-cell receptor (TCR); AID 651800, 2012; actives 0.37% (n = 360,000); in the data active means inhibition above about 19%;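 further: recombinant mutant TCR 2C K166C tagged with TAMRA read by polarization; 0% = receptor in buffer alone and 100% = receptor with positive control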
TDP2 absorb = human TDP2 enzyme inhibitors, primary screen, biochemical, epi absorbance, recombinant enzyme; AID 720702, 2013; T5PNP hydrolysis, p-nitrophenol absorbance 415 nm; Tyrosyl-DNA phosphodiesterase 2 (Homo sapiens), O95551; inhibition, % at 12.8 µM; actives 0.34% (n = 370,000);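 active means inhibition above the mean of all tested compounds plus 3 SD, set per campaign, cut at about 25% in these data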;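 further: 0% = DMSO with enzyme and 100% = buffer with substrate but no TDP2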
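Read-out basis: percent inhibition. System: recombinant human TDP2. Buffer or medium: Mg2+-containing Tris-HCl buffer, pH 7.5. Repeats: single replicate. Timing: reaction 2 h, 37 °C. Benchmarks: high control without enzyme, low control DMSO plus TDP2. Probe or stimulus: 5 mM T5PNP. Doses: 12.8 µM only. Measured by: epi absorbance of p-nitrophenol freed from T5PNP by hydrolysis.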
HTRA1 inh = HTRA1 serine protease inhibitors, primary screen, biochemical, fluorescence polarization, HTS; inhibition, % at 5.96 µM; recombinant HTRA1, FP-rhodamine activity-based probe; Q92743; actives 0.5% (n = 340,000); in the data active means inhibition above about 36%;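 further: 0% = enzyme with DMSO and 100% = wells lacking enzyme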
Target sequence (Q92743 whole entry, looked up): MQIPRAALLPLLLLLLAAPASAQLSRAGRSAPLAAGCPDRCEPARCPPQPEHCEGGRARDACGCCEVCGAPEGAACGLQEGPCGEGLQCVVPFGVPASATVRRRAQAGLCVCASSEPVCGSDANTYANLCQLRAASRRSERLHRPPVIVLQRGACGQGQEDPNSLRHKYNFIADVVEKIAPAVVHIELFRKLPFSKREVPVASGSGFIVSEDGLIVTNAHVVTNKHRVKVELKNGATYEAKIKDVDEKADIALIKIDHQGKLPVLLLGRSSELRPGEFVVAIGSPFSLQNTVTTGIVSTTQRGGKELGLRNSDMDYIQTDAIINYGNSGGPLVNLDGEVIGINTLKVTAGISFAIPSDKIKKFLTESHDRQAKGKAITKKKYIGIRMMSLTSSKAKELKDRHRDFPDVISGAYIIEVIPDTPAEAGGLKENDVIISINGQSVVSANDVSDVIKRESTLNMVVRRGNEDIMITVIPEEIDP
IN multimer act = HIV-1 IN multimer formation enhancers, counter-screen for LEDGF/p75 integration inhibitor project, biochemical, TR-FRET | shares compounds with LEDGF integ inh | TR-FRET HIV-1 integrase multimerization | activation, % at 7.7 µM | actives 17% (n = 2,000); in the data active means activation above about 8.9%
TRFRET interf = TR-FRET optical interference artefacts, confirmation, artefact control for LEDGF/p75-dependent integration inhibitor project, biochemical, HIV-1 IN multimerization. TR-FRET optical interference counterscreen. inhibition, % at 7.7 µM. 2,000 tested, under 10 active. shares compounds with LEDGF integ inh;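 active means inhibition above the mean over all tested compounds plus 3 SD, which no compound reached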;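 further: 0% = integrase with antibodies and DMSO and 100% = antibodies without integrase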
IN-LEDGF confirm = inhibitors of HIV-1 IN-LEDGF/p75 DNA integration, confirmation, biochemical, TR-FRET; shares compounds with LEDGF integ inh; TR-FRET LEDGF/p75-dependent HIV-1 integration; inhibition, % at 3.7 µM; actives 36% (n = 2,000); AID 1053136, 2014; in the data active means inhibition above about 14%
* hit, by the source's call; . = no result given. Sampled rows, rich in hits. Any-hit rate of the full collection: about 2.2%.

SMILES	ABHD4 inh	SIAE inh	LEDGF integ inh	TCR CD3 inh	TDP2 absorb	HTRA1 inh	IN multimer act	TRFRET interf	IN-LEDGF confirm
CCOC(=O)c1ccc(N=Nc2c(C)[nH]n(-c3ccccc3)c2=O)cc1	-2	-2	0	1	-10	8	.	.	.
CC(C)(C)N/N=C1\CC(c2ccccc2)Oc2ccccc21 (configuration not stated)	-4	3	3	8	11	1	.	.	.
CC(=O)Oc1ccc(C(=O)O)cc1OC(C)=O	2	9	-1	5	6	2	.	.	.
CCCn1c(NC(=O)c2ccc(C)cc2)nc2ccccc21	3	-1	19*	-8	2	-6	-2	10	22*
COC(=O)C1CN(Cc2ccccc2)CCS(=O)(=O)N1Cc1ccccc1 (configuration not stated)	-1	-2	2	.	-3	.	.	.	.
COC(=O)[C@]12C[C@H](CC(=O)NCC34CC5CC(CC(C5)C3)C4)C(=O)N(Cc3ccccc3)C1=C[C@H](C(C)C)O[C@@H]2C1CC1	2	1	0	5	-1	.	.	.	.
CCOc1ccc(NS(=O)(=O)c2cc(C(=O)NCCCN3CCCC3=O)ccc2C)cc1	0	1	0	3	6	-5	.	.	.
C=CCn1c(C)cc(C(=O)Cn2ncc(Cl)c(Cl)c2=O)c1C	11	8	26*	11	0	8	26*	-92	39*
CN(C)S(=O)(=O)c1cccc(C(=O)N/N=C\c2ccccc2[N+](=O)[O-])c1	9	2	0	.	1	.	.	.	.
CCCn1c(NC(=O)c2ccccc2)nc2ccccc21	-3	-1	19*	-3	-8	-5	-3	13	24*
O=Cc1ccc2oc3nc4n(c(=O)c3c(=O)c2c1)CCCS4	-14	-21	20*	15	-12	-4	17*	-63	32*
C/C(=N\Nc1ccc(S(=O)(=O)Nc2ccccc2)cc1[N+](=O)[O-])c1ccc(N2CCOCC2)cc1	18	3	-3	0	0	3	.	.	.
COc1ccc(Br)cc1CNc1ccc2[nH]c(=O)[nH]c2c1	10	13	-2	-2	1	12	.	.	.
O=C(C1=C(O)C(=O)N(CCc2ccccc2)C1c1cccnc1)c1ccco1 (configuration not stated)	2	6	-4	-2	-5	1	.	.	.
CCN(CC)C(=O)[C@H]1C[C@H](CC(=O)NCCc2ccccn2)C(=O)N2CCc3c([nH]c4cc(-c5ccco5)ccc34)[C@]12C	1	4	65*	-4	-2	6	0	-1	-5
O=Cc1ccc(-c2c(-c3ccccc3)oc3c2C(OCCCCO)CCC3)o1 (configuration not stated)	15	4	30*	-3	-2	.	0	0	6
COc1ccccc1CNc1ccc(C(=O)O)cc1	-1	2	-3	-7	0	-2	.	.	.
C[C@@H]1CN([C@@H](C)CO)C(=O)CCCn2nncc2CO[C@H]1CN(C)CC1CC1	5	3	-3	-6	1	.	.	.	.
CC(=C/C(=O)O)/C=C/c1ccc(Cl)o1	4	-3	13*	7	-3	0	5	-27	54*

Screening results from PubChem.
